Compound activity: PubChem BioAssay, The Scripps Research Institute Molecular Screening Center
A selection: hits, their analogues and other compounds. The true share with any hit is near 2.4%.
S1P4 agonist – human S1P4 receptor agonism; O95977; S1P4-expressing cell line, agonist reporter assay; activation, % at 4.98 µM; 220,000 compounds, 0.35% hits; in the data active = activation above about 11%;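 also: 0% = DMSO vehicle and 100% = reference agonist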
NPY-Y1 antag – blocks the human neuropeptide Y Y1 receptor | P25929 | inhibition, % at 3.6 µM | AID 1040 | 200,000 compounds, 1% hits | HEK293-CNG Y1 cells, membrane potential fluorescence; NPY at EC95, then isoproterenol;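 active = inhibition above the campaign mean inhibition of all tested compounds plus 3 SD, cut at about 20% in these data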;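 also: 0% = DMSO wells given NPY plus isoproterenol and 100% = isoproterenol alone without NPY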
Target sequence (P25929 whole entry, looked up): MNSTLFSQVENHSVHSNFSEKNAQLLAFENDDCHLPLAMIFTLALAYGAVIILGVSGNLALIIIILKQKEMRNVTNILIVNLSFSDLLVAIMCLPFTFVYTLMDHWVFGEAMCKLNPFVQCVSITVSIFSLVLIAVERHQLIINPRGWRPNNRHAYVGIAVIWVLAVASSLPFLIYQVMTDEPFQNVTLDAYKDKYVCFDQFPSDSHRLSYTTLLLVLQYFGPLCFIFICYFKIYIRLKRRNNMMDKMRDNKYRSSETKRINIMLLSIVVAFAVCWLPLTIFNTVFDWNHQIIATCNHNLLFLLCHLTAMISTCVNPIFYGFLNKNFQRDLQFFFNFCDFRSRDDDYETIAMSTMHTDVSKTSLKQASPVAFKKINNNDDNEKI
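Benchmarks – high control isoproterenol alone, low control NPY with isoproterenol · Material – HEK293 Y1/CNG channel cell line · Times – dye 3 h, compound 60 min room temperature, stimulation 45 min · Probe or stimulus – NPY (25 nM), isoproterenol (1 µM), Ro 20-1724 (25 µM) · Evaluation – % inhibition of NPY effect · Signal – fluorescence, membrane potential probe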
NPY-Y2 antag – antagonists of human neuropeptide Y receptor Y2; NPY-Y2 expressing cells, antagonist mode; P49146; inhibition, % at 2.7 µM; 140,000 compounds, 0.99% hits;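 also: 0% = vehicle with agonist challenge and 100% = reference antagonist with challenge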
S1P4 antagonist – antagonists of human S1P4 receptor. O95977. S1P4-expressing cells, antagonist mode, reporter read-out. inhibition, % at 4.98 µM. 220,000 compounds, 0.26% hits; in the data active = inhibition above about 29%;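 also: 0% = wells stimulated with agonist and 100% = vehicle wells without agonist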
NPY-Y1 PAM-ag – potentiates or activates human NPY-Y1 receptor. P25929. activation, % at 3.6 µM. NPY-Y1 expressing cells, potentiator/agonist activation. 220,000 compounds, 0.37% hits; in the data active = activation above about 33%, passing the limit was not always enough;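 also: cells stimulated with NPY at EC10 then isoproterenol at EC100; 0% = low agonist plus stimulus and 100% = saturating agonist plus stimulus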
NPY-Y2 PAM-ag – human NPY-Y2 potentiation or agonism, primary screen. 220,000 compounds, 0.45% hits. cells expressing NPY-Y2, potentiator/agonist read-out. P49146. activation, % at 3.6 µM. AID 1359; in the data active = activation above about 27%;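 also: cells stimulated with NPY near EC25 plus isoproterenol at EC100; 0% = vehicle plus submaximal agonist and 100% = vehicle plus saturating agonist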
NPY1 antag conf – confirmation of human neuropeptide Y receptor Y1 antagonists. shares compounds with NPY-Y1 antag. inhibition, % at 3.6 µM. 1,200 compounds, 21% hits. HEK293-CNG NPY-Y1, membrane potential fluorescence, cAMP; NPY challenge against isoproterenol-raised cAMP; in the data active = inhibition above about 20%;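 also: 0% = vehicle with agonist plus stimulus and 100% = stimulus alone without agonist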
NPY2 antag ctr – human NPY-Y2 antagonism in NPY-Y1 counter-screen; shares compounds with NPY-Y1 antag; inhibition, % at 3.6 µM; 1,200 compounds, 28% hits; HEK293 NPY-Y2 CNG membrane potential fluorescence; cells given NPY, then isoproterenol;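 also: 0% = DMSO with agonist challenge and 100% = reference antagonist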
An asterisk follows results filed as active; . = not tested or not shown. Rule as the data show it, unless noted: active = inhibition above about 17%; inactive = the rest.

SMILES | S1P4 agonist | NPY-Y1 antag | NPY-Y2 antag | S1P4 antagonist | NPY-Y1 PAM-ag | NPY-Y2 PAM-ag | NPY1 antag conf | NPY2 antag ctr
Cc1cccc(Nc2nc(N)nc(-c3oc4ccccc4c3C)n2)c1 | 1 | . | . | 7 | -2 | -39 | . | .
Nn1c(SCC(=O)Nc2ccc(F)c(F)c2)nnc1C1CCCCC1 | 2 | 1 | -2 | -4 | 7 | 22 | . | .
COc1cccc(NC(=O)c2ccccc2-c2nc(-c3ccccc3)no2)c1 | 0 | 26* | 15 | 3 | -64 | -45 | 12 | 9
CCc1ccc(OCCOCC(O)CNC(C)(C)C)cc1 (configuration not stated) | 1 | 0 | 4 | -3 | 6 | 11 | . | .
Cc1nc2ncccn2c1-c1csc(Nc2ccc(O)cc2)n1 | 2 | -1 | . | -15 | -11 | -4 | . | .
NC(=O)CSc1nc(O)cc(=O)n1-c1ccccc1 | 2 | 2 | 4 | -8 | -19 | 0 | . | .
Clc1cccc(Cl)c1Cn1cnc(=NCc2ccco2)c2[nH]cnc21 | 2 | 2 | 0 | -9 | -3 | -11 | . | .
O=C(COC(=O)COc1ccc2ccccc2c1)NCC(F)(F)F | 0 | 29* | . | -7 | -50 | -32 | 18 | 13
COc1ccc(C(=O)C[n+]2cc(-c3ccc(OC)cc3)n3c2CCCC3)cc1 | 1 | 1 | . | -20 | 4 | -1 | . | .
Cc1cc(=O)oc2cc(OCc3nnc(-c4ccccc4Br)o3)ccc12 | -1 | 26* | 13 | -16 | -6 | -5 | 4 | 8
CS(=O)(=O)N1CCN(c2ccccc2NC(=O)c2ccc(-c3ccc(Cl)cc3Cl)o2)CC1 | 0 | 14 | 3 | -9 | -4 | -21 | . | .
CCCCN(CCCC)c1cc(C)nc(-c2ccccc2O)n1 | 2 | 22* | 10 | 8 | -6 | -11 | 16 | 17
CN(c1cccc(NC(=O)c2ccc(N(C)S(=O)(=O)c3ccccc3)cc2)c1)S(C)(=O)=O | 4 | 41* | . | 2 | 9 | -7 | 1 | 1
COc1cccc(NC(=O)c2ccccc2-c2nc(-c3ccc(F)cc3)no2)c1 | 1 | 22* | 8 | -1 | -57 | -20 | 14 | 12
CC1CCCN(Cc2cccc(Oc3ccccc3)c2)C1 (configuration not stated) | -1 | 25* | 13 | 1 | -13 | -10 | 10 | 10
Cc1ccc2nc(NCC(N)=O)nc(-c3ccccc3)c2c1 | 1 | . | . | -1 | 9 | 6 | . | .
CS(=O)(=O)N(CC(=O)NC1CCCC1)c1ccc(Oc2ccccc2)cc1 | 0 | -1 | . | -12 | -2 | -11 | . | .
O=C(c1cnc2c(c1)COc1ccc(Cl)cc1-2)c1ccccc1O | -3 | 22* | 4 | 8 | -48 | -16 | 10 | 13
Cc1c(N(C)C(=O)c2ccco2)c(=O)n(-c2ccccc2)n1C | -2 | 2 | 3 | -16 | 1 | -14 | . | .
CC(C)CN1CCN(Cc2cccn2-c2ccc(Cl)cn2)CC1CCO (configuration not stated) | 0 | 33* | . | -2 | -19 | -21 | 8 | 8
COc1ccc(CC2(CO)CCN(Cc3ccncc3)CC2)cc1 | 2 | 0 | . | -28 | -24 | 1 | . | .
COc1ccc(C(C(=O)NC2CCCC2)N2CCc3ccccc32)cc1 (configuration not stated) | -2 | 3 | 0 | -2 | 1 | 14 | . | .
c1ccc(Oc2cc(-c3ccccc3)nc(-c3ccccc3)n2)cc1 | 4 | -5 | 3 | -23 | 3 | -2 | . | .
CC#CCN(CC#CC)S(=O)(=O)c1ccc(-n2cnnn2)c(OC)c1 | 1 | 21* | 17 | -34 | 2 | 10 | 9 | 9
Cc1ccc(C)c(NC(=O)CSc2c(C)n[nH]c2C)c1 | -1 | -2 | . | -3 | 3 | 7 | . | .
SMILES | S1P4 agonist | NPY-Y1 antag | NPY-Y2 antag | S1P4 antagonist | NPY-Y1 PAM-ag | NPY-Y2 PAM-ag | NPY1 antag conf | NPY2 antag ctr
CCC(C)(C(=O)NC1CCCC1)N(Cc1ccco1)C(=O)Cc1cccs1 (configuration not stated) | 0 | 49* | 7 | -6 | -2 | -7 | 22* | 12
O=C1N(c2ccccc2)C[C@@H]2C[C@@H](c3cc4ccccc4o3)N3CCC[C@@]123 | 0 | 27* | . | 17 | -8 | -5 | 18 | 12
COc1ccc(OC)c(NC(=O)c2ccc(-c3cccs3)cc2)c1 | 0 | 22* | . | -14 | -66 | -34 | 9 | 10
CCc1n[nH]c(=S)n1/N=C/c1c(C)nn(-c2ccccc2)c1Cl | -1 | 45* | . | -21 | -13 | -13 | 32* | 53*
CC(C)(C)n1nnnc1C(c1cccs1)N(Cc1cccnc1)Cc1ccco1 (configuration not stated) | 1 | 9 | 5 | -1 | 9 | 2 | . | .
O=C(O)c1cc2c(s1)-c1ccccc1OC2 | -2 | 12 | 14 | -1 | -20 | 3 | . | .
O=C(O)c1ccccc1N(Cc1ccccc1)C(=O)CO/N=C/c1ccccc1 | 1 | 22* | 15 | -17 | -31 | -24 | 10 | 10
COc1ccc(C2c3c(ccc4ccccc34)Oc3ncn4nc(CO/N=C/c5ccccc5)nc4c32)cc1 (configuration not stated) | 1 | -6 | 2 | -15 | -4 | -6 | . | .
O=C(O)c1ccc(N(c2ccccc2)c2ccccc2)cc1 | 2 | 27* | 14 | -12 | -40 | -37 | 21* | 16
CCN(CC(=O)Nc1ccccc1OC)C(=O)COc1ccc2ccccc2c1 | 0 | 24* | 15 | -3 | -39 | -16 | 17 | 7
CN(Cc1c(C(=O)N2CCc3ccccc3C2)nc2ccc(Cl)cn12)C(C1CC1)C1CC1 | 0 | 25* | . | 7 | -14 | -7 | 14 | 12
COCCn1c(=S)[nH]c2cc(C(=O)NCC3CCCO3)ccc2c1=O (configuration not stated) | -2 | -3 | 0 | 0 | 10 | 15 | . | .
Cc1cc(C)n(CCN(C)C(=O)CCc2nnc(-c3ccc4c(c3)OCO4)o2)n1 | 1 | 2 | . | 4 | 7 | 3 | . | .
COc1ccc(/C(N)=N/OC(=O)CSc2ccc(C)cc2)cc1OC | 2 | 21* | 11 | 6 | -31 | -20 | 10 | 14
CCCCOc1c(Cl)cc(CNC(C)(C)CO)cc1OCC | -1 | 24* | 7 | 3 | -35 | -14 | 7 | 6
CC1CCCC(NC(=O)COC(=O)CCc2ccccc2)C1C (configuration not stated) | 0 | 9 | . | -7 | -13 | -7 | . | .
CCCC(=O)NC(=S)NNC(=O)c1ccc([N+](=O)[O-])cc1 | 1 | -1 | 2 | -21 | -12 | -7 | . | .
CCOC(=O)C(CC)Sc1ncnc2nc[nH]c12 (configuration not stated) | 0 | 3 | -1 | -14 | 7 | 10 | . | .
